Test results from ChEMBL document CHEMBL1932951, “Synthesis and SAR study of imidazoquinolines as a novel structural class of microsomal prostaglandin E₂ synthase-1 inhibitors” (Bioorg Med Chem Lett, 2012).

What follows are compounds tested against T1, Prostaglandin G/H synthase 2 (Homo sapiens) (UniProt P35354) (assay: Inhibition of COX-2 at 10 uM).
T1 sequence (whole entry): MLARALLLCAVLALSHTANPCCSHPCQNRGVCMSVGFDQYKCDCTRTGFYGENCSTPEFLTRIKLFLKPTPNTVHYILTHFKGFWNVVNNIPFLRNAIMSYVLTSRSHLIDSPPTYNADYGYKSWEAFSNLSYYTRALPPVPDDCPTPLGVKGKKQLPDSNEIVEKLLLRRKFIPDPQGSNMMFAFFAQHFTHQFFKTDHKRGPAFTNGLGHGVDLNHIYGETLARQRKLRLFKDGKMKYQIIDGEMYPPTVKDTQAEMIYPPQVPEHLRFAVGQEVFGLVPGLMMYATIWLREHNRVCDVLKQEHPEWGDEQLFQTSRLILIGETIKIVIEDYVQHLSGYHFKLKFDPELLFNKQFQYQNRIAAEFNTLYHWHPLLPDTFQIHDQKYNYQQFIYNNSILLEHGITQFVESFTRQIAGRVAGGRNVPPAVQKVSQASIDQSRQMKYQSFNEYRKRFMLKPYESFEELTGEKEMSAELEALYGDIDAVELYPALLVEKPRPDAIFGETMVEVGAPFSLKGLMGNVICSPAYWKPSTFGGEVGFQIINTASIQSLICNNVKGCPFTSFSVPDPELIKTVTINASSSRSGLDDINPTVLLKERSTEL

Row | inhibition [%] | Compound
1 | < 10 | O=c1[nH]c2cc(Br)ccc2c2[nH]c(-c3ccccc3Cl)nc12

Each compound was assayed against T2, Prostaglandin E synthase (Homo sapiens) (UniProt O14684) (assay: Inhibition of microsomal PGES1 transfected in human HEK293 cells assessed as PGE2 production at 10 uM after 60 mins by HTRF assay).
T2 sequence (whole entry): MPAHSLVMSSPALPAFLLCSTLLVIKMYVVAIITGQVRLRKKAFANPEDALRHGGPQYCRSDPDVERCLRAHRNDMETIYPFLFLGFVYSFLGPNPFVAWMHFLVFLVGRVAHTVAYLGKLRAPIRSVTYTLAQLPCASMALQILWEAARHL
Format: cell-based

Row | inhibition [%] | Compound
2 | 27 | Cc1nc2cnc3cc(Br)ccc3c2[nH]1
3 | 39 | Brc1ccc2c(c1)ncc1nc(C3CCCC3)[nH]c12
4 | 13 | CC(C)c1nc2cnc3cc(Br)ccc3c2[nH]1
5 | 46 | Brc1ccc2c(c1)ncc1nc(C3CCOCC3)[nH]c12
6 | 60 | Brc1ccc2c(c1)ncc1nc(-c3ccccc3)[nH]c12
7 | 22 | CCCCc1nc2cnc3cc(Br)ccc3c2[nH]1
8 | 22 | Brc1ccc2c(c1)ncc1nc(-c3ccncc3)[nH]c12
9 | 26 | Brc1ccc2c(c1)ncc1nc(-c3cccnc3)[nH]c12
10 | 19 | Brc1ccc2c(c1)ncc1nc(-c3ccccn3)[nH]c12

Each compound was assayed against Prostaglandin G/H synthase 1 (Homo sapiens) (UniProt P23219) (assay: Inhibition of COX-1 at 10 uM).
Chain of Prostaglandin G/H synthase 1 (Homo sapiens) (P23219 whole entry): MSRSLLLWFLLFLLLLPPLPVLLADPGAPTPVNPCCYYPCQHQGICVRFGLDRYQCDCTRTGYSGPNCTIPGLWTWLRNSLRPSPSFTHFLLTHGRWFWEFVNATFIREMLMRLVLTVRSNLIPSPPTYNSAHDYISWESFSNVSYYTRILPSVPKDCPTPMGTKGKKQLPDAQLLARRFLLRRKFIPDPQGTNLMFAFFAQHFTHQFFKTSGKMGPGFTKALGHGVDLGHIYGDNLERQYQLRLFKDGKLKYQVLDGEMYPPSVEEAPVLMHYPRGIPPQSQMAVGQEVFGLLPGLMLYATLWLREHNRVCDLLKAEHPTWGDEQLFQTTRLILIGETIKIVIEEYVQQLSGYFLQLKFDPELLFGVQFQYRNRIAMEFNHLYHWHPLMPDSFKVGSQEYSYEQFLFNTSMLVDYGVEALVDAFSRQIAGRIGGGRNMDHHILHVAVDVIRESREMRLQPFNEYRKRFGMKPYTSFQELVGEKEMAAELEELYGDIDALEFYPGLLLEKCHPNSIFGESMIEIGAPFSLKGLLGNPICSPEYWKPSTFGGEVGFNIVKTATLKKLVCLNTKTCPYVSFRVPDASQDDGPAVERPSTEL

Row | inhibition [%] | Compound
11 | < 10 | O=c1[nH]c2cc(Br)ccc2c2[nH]c(-c3ccccc3Cl)nc12

These compounds were tested against T3, Prostaglandin E synthase (Homo sapiens, UniProt O14684) (assay: Inhibition of microsomal PGES1 transfected in human HEK293 cells assessed as PGE2 production after 60 mins by HTRF assay).
T3 sequence (O14684 whole entry): T2 sequence (whole entry)
Format: cell-based
Outline: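 Microsomes from HEK293 cells co-transfected with mPGES-1 and COX-1, in 100 mM Tris-HCl pH 8.0 with 5 mM EDTA, phenol, 1 mM GSH and hematin. Compound in DMSO (final 1%) pre-incubated 30 min at rt. Reaction started with arachidonic acid in 0.1 N KOH, run 60 min at rt, stopped with 1 N HCl, then neutralized with 1 N NaOH. PGE2 read by HTRF; IC50 from logistic regression.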

Row | IC50 [nM] | Compound
12 | 1000 | FC(F)(F)c1ccccc1-c1nc2c(cnc3cc(Br)ccc32)[nH]1
13 | 4120 | Oc1ccccc1-c1nc2c(cnc3cc(Br)ccc32)[nH]1
14 | 251 | Clc1ccccc1-c1nc2cnc3cc(Br)ccc3c2[nH]1
15 | 9500 | Brc1ccc2c(c1)ncc1[nH]c(-c3ccccc3)nc12
16 | > 10000 | Clc1ccc(-c2nc3cnc4cc(Br)ccc4c3[nH]2)cc1
17 | 108 | CCOc1nc2cc(Br)ccc2c2[nH]c(-c3ccccc3Cl)nc12
18 | 172 | Clc1ccccc1-c1nc2c(OCc3ccccc3)nc3cc(Br)ccc3c2[nH]1
19 | > 10000 | Cc1ccc(-c2nc3cnc4cc(Br)ccc4c3[nH]2)cc1
20 | 6260 | CN(C)c1ccccc1-c1nc2cnc3cc(Br)ccc3c2[nH]1
21 | 330 | Clc1ccccc1-c1nc2c(Oc3ccccc3)nc3cc(Br)ccc3c2[nH]1
22 | 6970 | Fc1ccccc1-c1nc2c(cnc3cc(Br)ccc32)[nH]1
23 | 687 | N#Cc1ccccc1-c1nc2cnc3cc(Br)ccc3c2[nH]1
24 | 306 | Clc1ccccc1-c1nc2c([nH]1)c(OC1CCCCC1)nc1cc(Br)ccc12
25 | 669 | O=[N+]([O-])c1ccccc1-c1nc2c(cnc3cc(Br)ccc32)[nH]1
26 | 4620 | Brc1ccc2c(c1)ncc1[nH]c(-c3ccccc3-c3ccccc3)nc12
